Holding throughout (type): functional
For experiment [1], the species on record is Mus musculus. Briefly: In vitro reversal activity versus ~90% block by rocuronium in isolated mouse hemidiaphragm, expressed as % of maximum reversal at 216 uM conc.
Experiment [2] is filed under the species Mus musculus. Briefly: In vitro reversal activity versus ~90% block by rocuronium in isolated mouse hemidiaphragm, expressed as effective conc.
The subject of experiment [3] is Cavia porcellus. Briefly: In vivo reversal activity versus ~90% block by rocuronium in guinea pig. In a few lines: (§1)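 Male Dunkin-Hartley guinea pigs (600-900 g), anaesthetized ip with pentobarbitone 10 mg/kg plus urethane 1000 mg/kg, tracheotomized and ventilated. Continuous iv rocuronium infusion (~10 nmol kg-1 min-1) was raised to a steady 85-90% block. Increasing iv doses of agent were given cumulatively. ED50 = 50% recovery versus preblock twitch, by regression. Mean ± SEM of at least two experiments, or one.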

The species entered for experiment [4] is Mus musculus. Briefly: In vitro reversal activity versus ~90% block by rocuronium in isolated mouse hemidiaphragm, expressed as % of maximum reversal at 144 uM conc.
Experiment [5] deals with Cavia porcellus. The experiment in a line: In vivo reversal activity versus ~90% block by rocuronium in guinea pig, expressed as % of maximum reversal at 12 umol/kg conc. In a few lines:
(§2)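 Male Dunkin-Hartley guinea pigs (600-900 g) anaesthetized ip with pentobarbitone 10 mg/kg plus urethane 1000 mg/kg, tracheotomized and artificially ventilated. Continuous iv rocuronium bromide infusion (~10 nmol kg-1 min-1) raised until steady-state twitch block of 85-90%. Increasing single iv doses of reversal agent given by a separate catheter. Max reversal is peak twitch recovery versus preblock height at highest dose tested; means ± SEM, n ≥ 2 or single experiment.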

The test system of experiment [6] is Cavia porcellus. Briefly: In vivo reversal activity versus ~90% block by rocuronium in guinea pig, expressed as % of maximum reversal at 10 umol/kg conc. In a few lines: as §1
The species named for experiment [7] is Mus musculus. Briefly: In vitro reversal activity versus ~90% block by rocuronium in isolated mouse hemidiaphragm, expressed as % of maximum reversal at 18 uM conc.
In experiment [8] the test system is Cavia porcellus. The experiment in a line: In vivo reversal activity versus ~90% block by rocuronium in guinea pig, expressed as % of maximum reversal at 316 umol/kg conc. In a few lines:
as §2

Experiment [9] is filed under the species Mus musculus. Briefly: In vitro reversal activity versus ~90% block by rocuronium in isolated mouse hemidiaphragm, expressed as % of maximum reversal at 360 uM conc.

By EC50 is commonly meant the concentration giving half of the maximal effect. As usually defined, the ED50 is the dose at which the effect has come halfway, by size or by number of responders.

In the case of `O=C([O-])c1ccccc1SCC1O[C@@H]2O[C@@H]3C(CSc4ccccc4C(=O)[O-])O[C@H](O[C@@H]4C(CSc5ccccc5C(=O)[O-])O[C@H](O[C@@H]5C(CSc6ccccc6C(=O)[O-])O[C@H](O[C@@H]6C(CSc7ccccc7C(=O)[O-])O[C@H](O[C@@H]7C(CSc8ccccc8C(=O)[O-])O[C@H](O[C@@H]8C(CSc9ccccc9C(=O)[O-])O[C@H](O[C@@H]9C(CSc%10ccccc%10C(=O)[O-])O[C@H](O[C@H]1C(O)C2O)C(O)C9O)C(O)C8O)C(O)C7O)C(O)C6O)C(O)C5O)C(O)C4O)C(O)C3O.[Na+].[Na+].[Na+].[Na+].[Na+].[Na+].[Na+].[Na+]` (some centres undefined), the Max reversal in the experiment filed under Mus musculus [1] is recorded as 42.3%. Besides, the EC50 in the experiment filed under Mus musculus [2] worked out at 227 µM.
For `O=C([O-])CCSCC1O[C@@H]2O[C@@H]3C(CO)O[C@H](O[C@@H]4C(CO)O[C@H](O[C@@H]5C(CO)O[C@H](O[C@@H]6C(CO)O[C@H](O[C@@H]7C(CO)O[C@H](O[C@@H]8C(CO)O[C@H](O[C@@H]9C(CO)O[C@H](O[C@H]1C(O)C2O)C(O)C9O)C(O)C8O)C(O)C7O)C(O)C6O)C(O)C5O)C(O)C4O)C(O)C3O.[Na+]` (some centres undefined), in the experiment with Cavia porcellus [3], the ED50 worked out at 1.3 µmol/kg. In addition, the Max reversal is 94.5% in the experiment filed under Mus musculus [4] and 100.6% in the experiment with Cavia porcellus [5]. In the experiment listed under Mus musculus [2], the EC50 amounted to 17.2 µM.
On to `C[C@H](CSCC1O[C@@H]2O[C@@H]3C(CSC[C@H](C)C(=O)N4CCCC4C(=O)[O-])O[C@H](O[C@@H]4C(CSC[C@@H](C)C(=O)N5CCCC5C(=O)[O-])O[C@H](O[C@@H]5C(CSC[C@@H](C)C(=O)N6CCCC6C(=O)[O-])O[C@H](O[C@@H]6C(CSC[C@H](C)C(=O)N7CCCC7C(=O)[O-])O[C@H](O[C@@H]7C(CSC[C@@H](C)C(=O)N8CCCC8C(=O)[O-])O[C@H](O[C@@H]8C(CSC[C@H](C)C(=O)N9CCCC9C(=O)[O-])O[C@H](O[C@@H]9C(CSC[C@@H](C)C(=O)N%10CCCC%10C(=O)[O-])O[C@H](O[C@H]1C(O)C2O)C(O)C9O)C(O)C8O)C(O)C7O)C(O)C6O)C(O)C5O)C(O)C4O)C(O)C3O)C(=O)N1CCCC1C(=O)[O-].[Na+].[Na+].[Na+].[Na+].[Na+].[Na+].[Na+].[Na+]` (some centres undefined), for which, in the experiment with Cavia porcellus [3], the 50% effective dose (ED50) was 1.49 µmol/kg. Further, the Max reversal with Cavia porcellus [6] is listed as 103.6%; in the experiment listed under Mus musculus [7] it was 35.7%. Moreover, the concentration for a half-maximal effect (EC50) in the experiment listed under Mus musculus [2] was 33.9 µM.
`OC[C@H]1O[C@@H]2O[C@H]3[C@H](O)[C@@H](O)[C@@H](O[C@H]4[C@H](O)[C@@H](O)[C@@H](O[C@H]5[C@H](O)[C@@H](O)[C@@H](O[C@H]6[C@H](O)[C@@H](O)[C@@H](O[C@H]7[C@H](O)[C@@H](O)[C@@H](O[C@H]8[C@H](O)[C@@H](O)[C@@H](O[C@H]1[C@H](O)[C@H]2O)O[C@@H]8CO)O[C@@H]7CO)O[C@@H]6CO)O[C@@H]5CO)O[C@@H]4CO)O[C@@H]3CO` [BETADEX]: in the experiment on Cavia porcellus [3], the ED50 was determined as 20 µmol/kg. The Max reversal in the experiment on Cavia porcellus [8] was 92.9%; in the experiment listed under Mus musculus [9] it was 29%. Also, the concentration giving a half-maximal response (EC50) in the experiment filed under Mus musculus [2] is > 360 µM.
